# Results published in ChEMBL document CHEMBL1649427, “Inactivation of the glycoside hydrolase NagZ attenuates antipseudomonal beta-lactam resistance in Pseudomonas aeruginosa” (Antimicrob Agents Chemother, 2009).
# How the values were obtained:
# Pseudomonas aeruginosa [1] = assay: Antimicrobial activity against ampDh2 and ampDh3 gene-deficient Pseudomonas aeruginosa PAO1 after 18 hrs by broth microdilution method; type: functional; details: PAO1, 18 h
# Summary of the method: (§1)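 Wells are then inoculated with 100 μl culture and incubated 18 h at 37°C. The MIC is the lowest concentration with no growth. Triplicate determinations.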
# Pseudomonas aeruginosa [2] = assay: Antimicrobial activity against ampDh3 gene-deficient Pseudomonas aeruginosa PAO1 after 18 hrs by broth microdilution method in presence; type: functional; details: PAO1, 18 h; summary of the method: as §1
# Pseudomonas aeruginosa [3] = assay: Antimicrobial activity against ampDDh3 gene-deficient Pseudomonas aeruginosa PAO1 after 18 hrs by broth microdilution method in presence; type: functional; details: PAO1, 18 h; summary of the method: as §1
# Pseudomonas aeruginosa [4] = assay: Ratio of MIC for Pseudomonas aeruginosa PAO1 harboring deltaampD::lox deltaampDh2::lox deltaampDh3::lox to MIC for Pseudomonas aeruginosa PAO1 harboring deltaampD::lox deltaampDh2::lox deltaampDh3::lox deltanagZ::Gm
# Pseudomonas aeruginosa [5] = assay: Antimicrobial activity against ampD gene-deficient Pseudomonas aeruginosa PAO1 after 18 hrs by broth microdilution method in absence of EtBuPUG; details: PAO1, 18 h
# Pseudomonas aeruginosa [6] = assay: Ratio of MIC for ampDh3 gene-deficient Pseudomonas aeruginosa PAO1 after 18 hrs by broth microdilution method presence of 0.5 mM nagZ inhibitor EtBuPUG to MIC for ampDh3 gene-deficient Pseudomonas aeruginosa PAO1 in absence of nagZ inhibitor EtBuPUG; type: functional
# Summary of the method: (§2)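 Broth microdilution in Mueller-Hinton broth. Serial β-lactam dilutions in 80 μl broth, plus 20 μl EtBuPUG (5 mM stock in H₂O) or 20 μl H₂O, then 100 μl culture grown to OD600 ~0.5. Plates incubated at 37°C for 18 h. MIC read as the antibiotic concentration in wells with no growth, with and without inhibitor. Triplicate.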
# Pseudomonas aeruginosa [7] = assay: Antimicrobial activity against Pseudomonas aeruginosa PAO1 after 18 hrs by broth microdilution method in presence of 0.5 mM nagZ inhibitor EtBuPUG; type: functional; details: PAO1, 18 h; summary of the method: as §1
# Pseudomonas aeruginosa [8] = assay: Antimicrobial activity against Pseudomonas aeruginosa PAO1 harboring deltaampD::lox deltaampDh2::lox delta ampDh3::lox and plasmid pUCP27 after 18 hrs by Etest; type: functional; details: PAO1, 18 h
# Summary of the method: (§3)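 Etest strips on Mueller-Hinton agar supplemented with 75 μg/ml tetracycline to maintain the vector or complementation plasmid, run per the manufacturer's recommendations; triplicate determinations.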
# Pseudomonas aeruginosa [9] = assay: Antimicrobial activity against Pseudomonas aeruginosa PAO1 after 18 hrs by using 30 ug/disk by agar diffusion method in presence of 0.5 mM nagZ inhibitor EtBuPUG; type: functional
# Summary of the method: (§4)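 Cultures grown in Mueller-Hinton broth at 37°C to OD600 ~0.5, pelleted, resuspended in 2 ml broth and streaked on Mueller-Hinton agar. […] Inhibition zone diameter measured after overnight incubation at 37°C. Triplicate determinations.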
# Pseudomonas aeruginosa [10] = assay: Antimicrobial activity against ampDh2 and ampDh3 gene-deficient Pseudomonas aeruginosa PAO1 after 18 hrs by broth microdilution method in presence of 0.5 mM nagZ inhibitor EtBuPUG; type: functional; details: PAO1, 18 h; summary of the method: as §1
# Pseudomonas aeruginosa [11] = assay: Antimicrobial activity against Pseudomonas aeruginosa PAO1 after 18 hrs by using 30 ug/disk by agar diffusion method; type: functional
# Summary of the method: (§5)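 Cultures grown in Mueller-Hinton broth at 37°C to OD600 ~0.5, pelleted, resuspended in 2 ml broth and streaked on Mueller-Hinton agar. Inhibition zone diameter measured after overnight incubation at 37°C. Triplicate determinations.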
# Pseudomonas aeruginosa [12] = assay: Antimicrobial activity against nagZ gene-deficient Pseudomonas aeruginosa PAO1 after 18 hrs by broth microdilution method; type: functional; details: PAO1, 18 h
# Summary of the method: (§6)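 CLSI broth microdilution in cation-adjusted Mueller-Hinton medium with serial β-lactam dilutions. Each well holds 200 μl broth inoculated with ~10⁴ cells from starter cultures at OD600 ~0.5. Plates shaken at 37°C for 18 h. The MIC is read as the lowest antibiotic concentration showing no growth. Triplicate determinations.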
# Pseudomonas aeruginosa [13] = assay: Ratio of MIC for ampDh2 gene-deficient Pseudomonas aeruginosa PAO1 after 18 hrs by broth microdilution method in presence of 0.5 mM nagZ inhibitor EtBuPUG to MIC for ampDh2 gene-deficient Pseudomonas aeruginosa PAO1 in absence of nagZ inhibitor EtBuPUG; type: functional; summary of the method: as §2
# Pseudomonas aeruginosa [14] = assay: Antimicrobial activity against ampDDh2 and ampDh3 gene-deficient Pseudomonas aeruginosa PAO1 after 18 hrs using […] by agar diffusion method in presence of 0.5 mM nagZ inhibitor EtBuPUG; type: functional; summary of the method: as §5
# Pseudomonas aeruginosa [15] = assay: Antimicrobial activity against ampDh2 gene-deficient Pseudomonas aeruginosa PAO1 using 30 ug/disk by agar diffusion method in presence of 0.5 mM nagZ inhibitor EtBuPUG; type: functional; summary of the method: as §4
# Pseudomonas aeruginosa [16] = assay: Antimicrobial activity against ampDDh2 gene-deficient Pseudomonas aeruginosa PAO1 after 18 hrs by broth microdilution method in presence of 0.5 mM nagZ inhibitor EtBuPUG; type: functional; details: PAO1, 18 h; summary of the method: as §1
# Pseudomonas aeruginosa [17] = assay: Antimicrobial activity against Pseudomonas aeruginosa PAO1 after 18 hrs by broth microdilution method; type: functional; details: PAO1, 18 h; summary of the method: as §6
# Pseudomonas aeruginosa [18] = assay: Antimicrobial activity against Pseudomonas aeruginosa PAO1 harboring deltaampD::lox deltaampDh2::lox deltaampDh3::lox deltanagZ::Gm after 18 hrs by Etest; type: functional; details: PAO1, 18 h
# Summary of the method: (§7)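 Etest strips on Mueller-Hinton agar plates, run per the manufacturer's recommendations; MICs determined in triplicate.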
# Pseudomonas aeruginosa [19] = assay: Ratio of MIC for ampD gene-deficient Pseudomonas aeruginosa PAO1 after 18 hrs by broth microdilution method presence of 0.5 mM nagZ inhibitor EtBuPUG to MIC for […] gene-deficient Pseudomonas aeruginosa PAO1 in absence of nagZ inhibitor EtBuPUG; type: functional; summary of the method: as §2
# Pseudomonas aeruginosa [20] = assay: Antimicrobial activity against ampD gene-deficient Pseudomonas aeruginosa PAO1 after 18 hrs by broth microdilution method in presence of 0.5 mM nagZ inhibitor EtBuPUG; type: functional; details: PAO1, 18 h; summary of the method: as §1
# Pseudomonas aeruginosa [21] = assay: Antimicrobial activity against ampDDh2 and ampDh3 gene-deficient Pseudomonas aeruginosa PAO1 after 18 hrs by broth microdilution method in presence of 0.5 mM nagZ inhibitor EtBuPUG; type: functional; details: PAO1, 18 h; summary of the method: as §1
# Pseudomonas aeruginosa [22] = assay: Antimicrobial activity against ampDDh2 gene-deficient Pseudomonas aeruginosa PAO1 after 18 hrs by broth microdilution method in presence; type: functional; details: PAO1, 18 h; summary of the method: as §1
# Pseudomonas aeruginosa [23] = assay: Antimicrobial activity against ampDh2 gene-deficient Pseudomonas aeruginosa PAO1 after 18 hrs by broth microdilution method in presence of 0.5 mM nagZ inhibitor EtBuPUG; type: functional; details: PAO1, 18 h; summary of the method: as §1
# Pseudomonas aeruginosa [24] = assay: Antimicrobial activity against ampDDh2 and ampDh3 gene-deficient Pseudomonas aeruginosa PAO1 after 18 hrs using […] by agar diffusion method; type: functional; summary of the method: as §4
# Pseudomonas aeruginosa [25] = assay: Antimicrobial activity against Pseudomonas aeruginosa PAO1 harboring deltaampD::lox deltaampDh2::lox delta ampDh3::lox and wild type nagZ gene after 18 hrs by Etest; type: functional; details: PAO1, 18 h; summary of the method: as §3
# Pseudomonas aeruginosa [26] = assay: Antimicrobial activity against Pseudomonas aeruginosa PAO1 harboring deltaampD::lox deltaampDh2::lox delta ampDh3::lox after 18 hrs by Etest; type: functional; details: PAO1, 18 h; summary of the method: as §7
# Pseudomonas aeruginosa [27] = assay: Antimicrobial activity against ampDh2 gene-deficient Pseudomonas aeruginosa PAO1 using 30 ug/disk by agar diffusion method; type: functional; summary of the method: as §5
# Pseudomonas aeruginosa [28] = assay: Antimicrobial activity against ampDh3 gene-deficient Pseudomonas aeruginosa PAO1 after 18 hrs by broth microdilution method in presence of 0.5 mM nagZ inhibitor EtBuPUG; type: functional; details: PAO1, 18 h; summary of the method: as §1
# Pseudomonas aeruginosa [29] = assay: Antimicrobial activity against ampDh2 gene-deficient Pseudomonas aeruginosa PAO1 after 18 hrs by broth microdilution method in absence of EtBuPUG; details: PAO1, 18 h
# Pseudomonas aeruginosa [30] = assay: Antimicrobial activity against ampDDh3 gene-deficient Pseudomonas aeruginosa PAO1 after 18 hrs by broth microdilution method in presence of 0.5 mM nagZ inhibitor EtBuPUG; type: functional; details: PAO1, 18 h; summary of the method: as §1
# Pseudomonas aeruginosa [31] = assay: Antimicrobial activity against Pseudomonas aeruginosa PAO1 harboring deltaampD::lox deltaampDh2::lox deltaampDh3::lox after 18 hrs by broth microdilution method; type: functional; details: PAO1, 18 h; summary of the method: as §6
# Pseudomonas aeruginosa [32] = assay: Antimicrobial activity against Pseudomonas aeruginosa PAO1 harboring deltaampD::lox deltaampDh2::lox delta ampDh3::lox after 18 hrs by broth microdilution method; type: functional; details: PAO1, 18 h; summary of the method: as §6
# Pseudomonas aeruginosa [33] = assay: Antimicrobial activity against Pseudomonas aeruginosa PAO1 after 18 hrs by Etest; type: functional; details: PAO1, 18 h
# Summary of the method: (§8)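 Strains are P. aeruginosa PAO1 and its insertional nagZ-inactivated derivative. MICs were read from Etest strips on Mueller-Hinton agar, following the manufacturer's recommendations. Each determination was done in triplicate.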
# Pseudomonas aeruginosa [34] = assay: Antimicrobial activity against nagZ gene-deficient Pseudomonas aeruginosa PAO1 after 18 hrs by Etest; type: functional; details: PAO1, 18 h; summary of the method: as §8
# Pseudomonas aeruginosa [35] = assay: Antimicrobial activity against Pseudomonas aeruginosa PAO1 harboring deltaampD::lox deltaampDh2::lox deltaampDh3::lox deltanagZ::Gm after 18 hrs by Etest in presence of beta-lactamase inhibitor Tazobactam; type: functional; details: PAO1, 18 h
# Pseudomonas aeruginosa [36] = assay: Antimicrobial activity against Pseudomonas aeruginosa PAO1 harboring deltaampD::lox deltaampDh2::lox delta ampDh3::lox after 18 hrs by Etest in presence of beta-lactamase inhibitor Tazobactam; type: functional; details: PAO1, 18 h
# Pseudomonas aeruginosa [37] = assay: Antimicrobial activity against nagZ gene-deficient Pseudomonas aeruginosa PAO1 after 18 hrs by Etest in presence of beta-lactamase inhibitor Tazobactam; type: functional; details: PAO1, 18 h; summary of the method: as §8
# Pseudomonas aeruginosa [38] = assay: Ratio of MIC for Pseudomonas aeruginosa PAO1 harboring deltaampD::lox deltaampDh2::lox deltaampDh3::lox deltanagZ::Gm in presence of beta-lactamase inhibitor Tazobactam to MIC for nagZ gene-deficient Pseudomonas aeruginosa PAO1 in presence of beta-lactamase inhibitor Tazobactam; type: functional
# Pseudomonas aeruginosa [39] = assay: Antimicrobial activity against Pseudomonas aeruginosa PAO1 after 18 hrs by Etest in presence of beta-lactamase inhibitor Tazobactam; type: functional; details: PAO1, 18 h; summary of the method: as §8
structure (smiles),measurement,setting,value
CC(C)(O/N=C(\C(=O)N[C@@H]1C(=O)N2C(C(=O)[O-])=C(C[n+]3ccccc3)CS[C@H]12)c1csc(N)n1)C(=O)O [CEFTAZIDIME],MIC,Pseudomonas aeruginosa [1],0.75 µg/mL
same,MIC,Pseudomonas aeruginosa [2],1 µg/mL
same,MIC,Pseudomonas aeruginosa [3],48 µg/mL
same,Ratio,Pseudomonas aeruginosa [4],4
same,MIC,Pseudomonas aeruginosa [5],8 µg/mL
same,Ratio,Pseudomonas aeruginosa [6],2
same,MIC,Pseudomonas aeruginosa [7],0.5 µg/mL
same,MIC,Pseudomonas aeruginosa [8],12 µg/mL
same,inhibition zone (IZ),Pseudomonas aeruginosa [9],13.1 mm
same,MIC,Pseudomonas aeruginosa [10],0.75 µg/mL
same,inhibition zone (IZ),Pseudomonas aeruginosa [11],11.4 mm
same,MIC,Pseudomonas aeruginosa [12],0.5 µg/mL
same,Ratio,Pseudomonas aeruginosa [13],4
same,inhibition zone (IZ),Pseudomonas aeruginosa [14],9.5 mm
same,inhibition zone (IZ),Pseudomonas aeruginosa [15],12.3 mm
same,MIC,Pseudomonas aeruginosa [16],6 µg/mL
same,MIC,Pseudomonas aeruginosa [17],1 µg/mL
same,MIC,Pseudomonas aeruginosa [18],12 µg/mL
same,Ratio,Pseudomonas aeruginosa [19],2
same,MIC,Pseudomonas aeruginosa [20],4 µg/mL
same,MIC,Pseudomonas aeruginosa [21],48 µg/mL
same,MIC,Pseudomonas aeruginosa [22],12 µg/mL
same,MIC,Pseudomonas aeruginosa [23],0.19 µg/mL
same,inhibition zone (IZ),Pseudomonas aeruginosa [24],9.2 mm
same,MIC,Pseudomonas aeruginosa [25],48 µg/mL
same,MIC,Pseudomonas aeruginosa [26],48 µg/mL
same,inhibition zone (IZ),Pseudomonas aeruginosa [27],10.1 mm
same,MIC,Pseudomonas aeruginosa [28],0.5 µg/mL
same,MIC,Pseudomonas aeruginosa [29],0.75 µg/mL
same,MIC,Pseudomonas aeruginosa [30],48 µg/mL
O=C(O)c1cn(C2CC2)c2cc(N3CCNCC3)c(F)cc2c1=O [CIPROFLOXACIN],MIC,Pseudomonas aeruginosa [12],0.2 µg/mL
same,MIC,Pseudomonas aeruginosa [17],0.2 µg/mL
same,MIC,Pseudomonas aeruginosa [31],0.2 µg/mL
same,MIC,Pseudomonas aeruginosa [32],0.2 µg/mL
C[C@@H](O)[C@H]1C(=O)N2C(C(=O)O)=C(SCCNC=N)C[C@H]12 [IMIPENEM ANHYDROUS],MIC,Pseudomonas aeruginosa [18],1.5 µg/mL
same,MIC,Pseudomonas aeruginosa [33],3 µg/mL
same,MIC,Pseudomonas aeruginosa [26],1.5 µg/mL
same,MIC,Pseudomonas aeruginosa [34],2 µg/mL
CCN1CCN(C(=O)N[C@@H](C(=O)N[C@@H]2C(=O)N3[C@@H]2SC(C)(C)[C@@H]3C(=O)O)c2ccccc2)C(=O)C1=O [PIPERACILLIN],MIC,Pseudomonas aeruginosa [35],16 µg/mL
same,MIC,Pseudomonas aeruginosa [36],≥ 256 µg/mL
same,MIC,Pseudomonas aeruginosa [37],1.5 µg/mL
same,MIC,Pseudomonas aeruginosa [18],24 µg/mL
same,MIC,Pseudomonas aeruginosa [33],1 µg/mL
same,Ratio,Pseudomonas aeruginosa [38],10
same,MIC,Pseudomonas aeruginosa [26],> 256 µg/mL
same,MIC,Pseudomonas aeruginosa [34],1 µg/mL
same,MIC,Pseudomonas aeruginosa [39],1 µg/mL
